Assay results reported in ChEMBL document CHEMBL4219067, “Synthesis and activity evaluation of a series of cholanamides as modulators of the liver X receptors” (Bioorg Med Chem, 2018).
Calls of active or inactive are those of the source. The calls are words filed in the database; no cut-off is given here.

How the values were obtained:
Type in all cases: cell-based
[1] = target: T1, Oxysterols receptor LXR-alpha (Homo sapiens) (UniProt Q13133); assay: Agonist activity at human full length LXRalpha expressed in […] cells co-expressing human pSG5/RXRalpha at 10 uM after 18 hrs by luciferase reporter gene assay relative to GW3965
T1 sequence (whole entry): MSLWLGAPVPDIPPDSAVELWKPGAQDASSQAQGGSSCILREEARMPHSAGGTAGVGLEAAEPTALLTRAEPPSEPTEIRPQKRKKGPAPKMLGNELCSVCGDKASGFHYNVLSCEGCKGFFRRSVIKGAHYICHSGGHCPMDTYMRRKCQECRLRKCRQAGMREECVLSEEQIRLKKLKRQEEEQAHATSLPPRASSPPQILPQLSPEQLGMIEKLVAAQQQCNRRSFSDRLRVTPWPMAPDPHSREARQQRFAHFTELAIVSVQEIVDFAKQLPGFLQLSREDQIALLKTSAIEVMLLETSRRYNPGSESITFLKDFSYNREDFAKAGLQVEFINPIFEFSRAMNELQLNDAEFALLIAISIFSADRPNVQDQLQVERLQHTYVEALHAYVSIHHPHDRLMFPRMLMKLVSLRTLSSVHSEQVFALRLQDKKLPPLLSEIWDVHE
Method in brief: (§1)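 BHK21 cells co-transfected with an RXR plasmid, a full-length human LXRα or LXRβ expression vector and the pGL3/LRELuc reporter. Steroids were added alone at 10 µM and luciferase activity was read. Activity is expressed as % induction relative to GW3965 1 µM (100%). Means ± S.E. of 3 independent experiments; one-way ANOVA with Dunnett's test versus the no-steroid control.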

[2] = target: T2, Oxysterols receptor LXR-beta (Homo sapiens) (UniProt P55055); assay: Agonist activity at human full length LXRbeta expressed in […] cells co-expressing human pSG5/RXRalpha at 10 uM after 18 hrs by luciferase reporter gene assay relative to GW3965; method in brief: as §1
T2 sequence (whole entry): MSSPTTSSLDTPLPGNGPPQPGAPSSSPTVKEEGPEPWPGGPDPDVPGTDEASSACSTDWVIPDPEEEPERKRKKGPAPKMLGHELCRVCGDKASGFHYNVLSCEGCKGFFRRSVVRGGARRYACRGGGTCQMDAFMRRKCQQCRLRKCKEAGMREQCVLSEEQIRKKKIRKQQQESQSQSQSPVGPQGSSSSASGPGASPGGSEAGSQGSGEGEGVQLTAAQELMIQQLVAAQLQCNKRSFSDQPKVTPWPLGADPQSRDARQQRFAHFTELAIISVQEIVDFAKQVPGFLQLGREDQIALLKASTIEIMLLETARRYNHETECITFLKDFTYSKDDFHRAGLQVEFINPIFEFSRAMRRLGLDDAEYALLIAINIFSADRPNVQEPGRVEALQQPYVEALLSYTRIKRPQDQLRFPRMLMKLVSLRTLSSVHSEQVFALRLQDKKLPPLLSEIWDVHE

[3] = target: T2, Oxysterols receptor LXR-beta (Homo sapiens); assay: Antagonist activity at human full length LXRbeta expressed in […] cells co-expressing human pSG5/RXRalpha assessed as inhibition of GW3965-induced receptor activation at 10 uM after 18 hrs by luciferase reporter gene assay
Method in brief: (§2)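 Antagonist mode in BHK21 cells co-transfected with an RXR plasmid, a full-length human LXRα or LXRβ vector and the pGL3/LRELuc luciferase reporter. Steroids at 10 µM were co-administered with the synthetic agonist GW3965. Luciferase output is given as % of the GW3965 1 µM response. Means ± S.E., n=3 independent experiments; Dunnett's test after one-way ANOVA.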

[4] = target: T1, Oxysterols receptor LXR-alpha (Homo sapiens); assay: Antagonist activity at human full length LXRalpha expressed in […] cells co-expressing human pSG5/RXRalpha assessed as inhibition of GW3965-induced receptor activation at 10 uM after 18 hrs by luciferase reporter gene assay; method in brief: as §2

Activity [1] | Activity [2] | inhibition [3] | inhibition [4] | Compound
Active | inactive |  |  | C[C@H](CCC(=O)N(C)C)[C@H]1CC[C@H]2[C@@H]3CC[C@@H]4C[C@H](O)CC[C@]4(C)[C@H]3CC[C@]12C
Active |  | inactive |  | C[C@H](CCC(=O)N(C)C)[C@H]1CC[C@H]2[C@@H]3C[C@@H]4OC[C@@]5(CC[C@@H](O)C=C45)[C@H]3CC[C@]12C
inactive | inactive | Active | Active | C[C@H](CCC(=O)N(C)C)[C@H]1CC[C@H]2[C@@H]3CC[C@H]4C[C@@H](O)[C@@H]5C[C@]4(CO5)[C@H]3CC[C@]12C
 | Active | Active | Active | C[C@H](CCC(=O)N(C)C)[C@H]1CC[C@H]2[C@@H]3C[C@H](O)[C@@H]4C[C@H](O)CC[C@]4(C)[C@H]3CC[C@]12C
inactive | inactive | Active | Active | C[C@H](CCC(=O)N(C)C)[C@H]1CC[C@H]2[C@@H]3CC[C@H]4C[C@H](O)[C@@H]5C[C@]4(CO5)[C@H]3CC[C@]12C

Compound | Activity [1] | Activity [2] | inhibition [3] | inhibition [4]
C[C@H](CCC(=O)N(C)C)[C@H]1CC[C@H]2[C@@H]3CC=C4C[C@@H](O)CC[C@]4(C)[C@H]3CC[C@]12C | Active | Active | Active | Active
